For the first test, the target named is T1, Cholecystokinin receptor (Rattus norvegicus, UniProt P30551+P30553).
T1 sequence (P30551 whole entry): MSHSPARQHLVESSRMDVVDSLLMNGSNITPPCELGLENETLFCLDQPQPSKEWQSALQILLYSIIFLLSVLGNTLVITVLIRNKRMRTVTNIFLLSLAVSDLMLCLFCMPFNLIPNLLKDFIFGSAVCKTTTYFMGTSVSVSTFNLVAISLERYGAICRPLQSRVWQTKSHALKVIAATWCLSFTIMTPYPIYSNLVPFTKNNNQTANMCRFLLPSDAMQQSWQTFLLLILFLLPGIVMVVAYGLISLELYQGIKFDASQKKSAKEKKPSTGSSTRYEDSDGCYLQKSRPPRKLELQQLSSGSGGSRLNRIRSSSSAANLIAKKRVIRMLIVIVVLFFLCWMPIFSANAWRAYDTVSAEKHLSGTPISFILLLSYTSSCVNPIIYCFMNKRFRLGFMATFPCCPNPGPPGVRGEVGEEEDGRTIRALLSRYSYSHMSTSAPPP
T1 sequence (P30553 whole entry): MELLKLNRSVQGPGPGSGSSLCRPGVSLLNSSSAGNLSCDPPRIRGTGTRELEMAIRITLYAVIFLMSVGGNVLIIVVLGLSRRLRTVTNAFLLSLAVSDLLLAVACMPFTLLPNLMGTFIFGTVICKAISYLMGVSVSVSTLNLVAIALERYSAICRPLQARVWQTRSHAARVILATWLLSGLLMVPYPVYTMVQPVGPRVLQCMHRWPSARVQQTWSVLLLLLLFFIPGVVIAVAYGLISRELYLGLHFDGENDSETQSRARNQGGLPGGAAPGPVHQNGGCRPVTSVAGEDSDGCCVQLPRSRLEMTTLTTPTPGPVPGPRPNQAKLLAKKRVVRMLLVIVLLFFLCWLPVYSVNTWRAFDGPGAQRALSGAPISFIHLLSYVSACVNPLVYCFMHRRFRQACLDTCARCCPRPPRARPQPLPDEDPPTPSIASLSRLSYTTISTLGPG
As to the kind of experiment: Inhibition of [125I]-CCK-8 binding to CCK receptors in rat pancreatic tissue.
Conditions: not given
One may read the IC50 as the point on the concentration scale where inhibition reaches its midpoint. A low value points to inhibition by little substance. `CC(C)(C)OC(=O)CN1C(=O)C(NC(=O)c2cc3ccccc3[nH]2)CCCc2ccccc21` (configuration not stated) displayed an IC50 of 60 nM.

Regarding `CCOC(=O)CN1C(=O)C(NC(=O)c2cc3ccccc3[nH]2)CCc2ccccc21` (configuration not stated), the half-inhibitory concentration (IC50) was found to be 110 nM.

In the case of `CC(C)(C)OC(=O)CN1C(=O)C(NC(=O)c2cc3ccccc3[nH]2)CCc2ccccc21` (configuration not stated), the IC50 stood at 7 nM.

With `CC(C)(C)OC(=O)CN1C(=O)[C@H](NC(=O)c2cc3ccccc3[nH]2)CCc2ccccc21`, the IC50 is 3 nM. Against the preceding compound, the IC50 is about 2.3-fold lower.

For the compound `CC(C)(C)OC(=O)CN1C(=O)[C@@H](NC(=O)c2cc3ccccc3[nH]2)CCc2ccccc21`, the 50% inhibitory concentration (IC50) came out at 200 nM.

`CC(C)(C)OC(=O)CN1C(=O)C(NC(=O)c2cc3ccccc3[nH]2)Cc2ccccc21` (configuration not stated) came in with an IC50 of 200 nM. In other words, the sub-micromolar range.

For the compound `CC(C)(C)OC(=O)CN1C(=O)[C@H](NC(=O)c2ccc3ccccc3c2)CCc2ccccc21`, the IC50 amounted to 4.2 nM.

In turn, `CC(C)(C)OC(=O)CN1C(=O)C(N)CCc2ccccc21` (configuration not stated) registered a half-inhibitory concentration (IC50) of 100000 nM. This IC50 lies about 24000-fold higher than the previous one.

As for `CC(C)(C)OC(=O)CN1C(=O)C(NC(=O)CCc2c[nH]c3ccccc23)CCc2ccccc21` (configuration not stated), the half-maximal inhibitory concentration (IC50) was found to be 2000 nM. Against the preceding compound, the IC50 is about 50-fold lower.

Take `CC(C)(C)OC(=O)CN1C(=O)C(NC(=O)c2ccc(Cl)c(Cl)c2)CCc2ccccc21` (configuration not stated): the half-maximal inhibitory concentration (IC50) came to 28 nM.

As for `CC(C)(C)OC(=O)CN1C(=O)C(NC(=O)c2ccc(Cl)cc2)CCc2ccccc21` (configuration not stated), the concentration for half-maximal inhibition (IC50) worked out at 130 nM.

In the case of `O=C(NC1CCc2ccccc2N(Cc2ccccc2)C1=O)c1cc2ccccc2[nH]1` (configuration not stated), the IC50 worked out at 35 nM.

Another test has as its target T1, Cholecystokinin receptor. As to the kind of experiment: Half-maximal inhibition of binding of [125I]CCK-8 to Cholecystokinin receptor in rat pancreatic tissue.
Conditions: not given
`CN(C)c1ccc(C(=O)NC2CCc3ccccc3N(CC(=O)OC(C)(C)C)C2=O)cc1` (configuration not stated): the half-inhibitory concentration (IC50) came to 50000 nM.

The compound `CC(C)(C)OC(=O)CN1C(=O)C(NC(=O)Cc2ccc3ccccc3c2)CCc2ccccc21` (configuration not stated) registered an IC50 of 2700 nM.

In turn, `CC(C)(C)OC(=O)CN1C(=O)C(NC(=O)c2ccc3ccccc3c2)CCc2ccccc21` (configuration not stated) showed an IC50 of 7.5 nM.

In turn, `CN1C(=O)C(NC(=O)c2ccc3ccccc3c2)CCc2ccccc21` (configuration not stated) yielded a half-inhibitory concentration (IC50) of 6800 nM.

`CC(C)(C)OC(=O)CN1C(=O)C(NC(=O)c2ccccc2)CCc2ccccc21` (configuration not stated): the IC50 was determined as 2100 nM.

For `O=C(O)CN1C(=O)C(NC(=O)c2ccc3ccccc3c2)CCc2ccccc21` (configuration not stated), the half-maximal inhibitory concentration (IC50) turned out to be 2300 nM.

Take `CC(C)(C)OC(=O)CN1C(=O)C(NCc2ccc3ccccc3c2)CCc2ccccc21` (configuration not stated): the half-maximal inhibitory concentration (IC50) came out at 4 nM.

The test system of the next test is Mus musculus. As to the kind of experiment: Dose rquired to inhibit CCK-induced gastric emptying in mice p.o. Type of test: functional. Conditions: Stomach, po. The essentials: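 Antagonism of CCK-8-induced inhibition of gastric emptying, with gastric emptying followed using a charcoal meal. Test agents were given orally, and the ED50 was taken as the oral dose (mg/kg) that antagonized the CCK-8 effect.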
One may read the ED50 as the dose that gives a 50% effect, or the effect in half of the subjects. A high value points to a need for a large dose. On to `CN1C(=O)[C@@H](NC(=O)c2cc3ccccc3[nH]2)N=C(c2ccccc2)c2ccccc21` [DEVAZEPIDE], for which it took a dose of 0.04 mg/kg to reach the 50% effect level (ED50).

In turn, `CC(C)(C)OC(=O)CN1C(=O)C(NC(=O)c2cc3ccccc3[nH]2)CCc2ccccc21` (configuration not stated) showed an ED50 of 2.6 mg/kg. Against the preceding compound, the ED50 is about 65-fold higher.

`CC(C)(C)OC(=O)CN1C(=O)[C@H](NC(=O)c2ccc3ccccc3c2)CCc2ccccc21`: it took a dose of 6.8 mg/kg to reach the 50% effect level (ED50).
